In ChEMBL document CHEMBL1137398, “Synthesis and immunobiological activity of an original series of acyclic lipid a mimics based on a pseudodipeptide backbone” (J Med Chem, 2006):
In brackets after ≈: the same amount, converted by molar mass. Activity calls are given as the source filed them. No cut-off for these calls is given here.

Legend:
[1] = tested on: Limulus; assay: Endotoxicity against horseshoe crab blood at 0.1 mg/mL by LAL chromogenic assay; format: toxicity, organism-based; conditions: limulus polyphemus
In short: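 LAL chromogenic endotoxin assay with compound at 0.1 mg/mL. Average of three independent experiments.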

[2] = tested on: PBMC; assay: Induction of IL6 production in human PBMC at 20 ug/ml relative to LPS; format: functional, cell-based
In short: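 Human PBMC isolated on Ficoll from donor buffy coat. Cultured at 1 × 10⁶ viable cells/well in RPMI-1640 with 10% FCS and antibiotics. Incubated at 37 °C, 5% CO₂ with compound at final 20 µg/mL. Controls were medium alone and E. coli LPS (055:B5). Supernatant harvested at 24 h and IL-6 measured by ELISA; detection limit 10 pg/mL.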

[3] = tested on: Macrophage; assay: Induction of NO production in murine macrophage; format: functional, cell-based; conditions: Mus musculus
In short: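 Bone-marrow macrophages from six-week-old male C57BL/6 mice, differentiated 8 d in DMEM with 20% horse serum and 30% L929 supernatant. Then set to 700 000 cells/mL in DMEM with 5% FCS. Serially diluted compounds were incubated with cells in triplicate for 22 h at 37 °C, 8% CO₂. Supernatant nitrite measured by Griess reaction at 562 nm (reference 690 nm) against a standard curve. Reported as mean ± SD dose-response.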

[4] = tested on: PBMC; assay: Antagonist effect on LPS-induced IL6 production in human PBMC at 2 ug/mL; format: functional, cell-based
In short: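 Human PBMC from healthy donor buffy coat, isolated on Ficoll (1.077 g/mL). Cultured at 1 × 10⁶ viable cells/well in RPMI-1640 with 10% FCS, penicillin/streptomycin and L-glutamine. Pre-incubated 90 min at 37 °C, 5% CO₂ with compound at final 0.02, 0.2, 2 or 20 µg/mL. E. coli LPS (055:B5) then added at 0.01 µg/mL. After 24 h, supernatant IL-6 measured by ELISA.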

[5] = tested on: Oryctolagus cuniculus; assay: Induction of pyrogenicity in rabbit assessed as increase in temperature at 0.001 mg/kg, iv; format: functional, organism-based; design: dose 0.001 mg/kg
In short: (§1)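 Rabbit pyrogenicity test, iv injection, with water as control. Read-out is the summed temperature rise in three rabbits (°C), scored pass, inconclusive or fail.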

[6] = tested on: Oryctolagus cuniculus; assay: Induction of pyrogenicity in rabbit assessed as increase in temperature at 0.01 mg/kg, iv; format: functional, organism-based; design: dose 0.01 mg/kg; in short: as §1
[7] = tested on: Oryctolagus cuniculus; assay: Induction of pyrogenicity in rabbit assessed as increase in temperature at 0.1 mg/kg, iv; format: functional, organism-based; design: dose 0.1 mg/kg; in short: as §1

SMILES	EC50 [3] [µg/mL]	Activity [1] [EU/ml]	Activity [2]	Activity [4]	Activity [5]	Activity [6]	Activity [7]
CCCCCCCCCCCC(=O)O[C@H](CCCCCCCCCCC)CC(=O)N[C@@H](CCOP(=O)(O)O)C(=O)NCCC[C@H](COP(=O)(O)O)NC(=O)C[C@H](O)CCCCCCCCCCC	0.15 (≈ 0.148 µM)	240	inactive	Active	–	–	–
CCCCCCCCCCCC(=O)O[C@H](CCCCCCCCCCC)CC(=O)N[C@H](CCOP(=O)(O)O)C(=O)NCCC[C@H](CO)NC(=O)C[C@H](O)CCCCCCCCCCC	1.85 (≈ 1.98 µM)	14257	–	inactive	–	–	–
CCCCCCCCCCCC(=O)O[C@H](CCCCCCCCCCC)CC(=O)N[C@H](CCOP(=O)(O)O)C(=O)NCCC[C@H](COP(=O)(O)O)NC(=O)C[C@H](O)CCCCCCCCCCC	0.55 (≈ 0.542 µM)	1072	inactive	Active	–	–	–
CCCCCCCCCCCC(=O)O[C@H](CCCCCCCCCCC)CC(=O)N[C@@H](CCOP(=O)(O)O)C(=O)NCCC[C@H](CO)NC(=O)C[C@H](O)CCCCCCCCCCC	6.86 (≈ 7.34 µM)	9320	–	inactive	–	–	–
CCCCCCCCCCCC(=O)O[C@H](CCCCCCCCCCC)CC(=O)N[C@H]1[C@H](OC[C@H]2O[C@H](OP(=O)(O)O)[C@H](NC(=O)C[C@H](O)CCCCCCCCCCC)[C@@H](O)[C@@H]2O)O[C@H](CO)[C@@H](OP(=O)(O)O)[C@@H]1O [DEFOSLIMOD]	0.025 (≈ 0.022 µM)	–	–	–	–	–	–

Now from value to compound, other results behind:

EC50 [3] [µg/mL]	SMILES	Activity [1] [EU/ml]	Activity [2]	Activity [4]	Activity [5]	Activity [6]	Activity [7]
0.083	CCCCCCCCCCCC(=O)O[C@H](CCCCCCCCCCC)CC(=O)NC(CCOP(=O)(O)O)C(=O)NCCC[C@H](COP(=O)(O)O)NC(=O)C[C@H](O)CCCCCCCCCCC (mixture of isomers)	874	inactive	Active	inactive	inactive	–
3.53	CCCCCCCCCCCC(=O)O[C@H](CCCCCCCCCCC)CC(=O)NC(CCOP(=O)(O)O)C(=O)NCCC[C@H](CO)NC(=O)C[C@H](O)CCCCCCCCCCC (mixture of isomers)	16238	–	inactive	inactive	inactive	Active
